# Assay results: ChEMBL document CHEMBL3763085, “Optimization of tetrahydronaphthalene inhibitors of Raf with selectivity over hERG” (Bioorg Med Chem Lett, 2016)
# Experiments:
# Assay type in all cases: ADME, organism-based
# [1] = AUC in Sprague-Dawley rat at 10 mg/kg, po; conditions: in vivo
# Summary of the method: (§1)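 Male SD rats were dosed orally at 10 mg/kg in 10% 2-hydroxypropyl-beta-cyclodextrin.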
# [2] = Oral bioavailability in Sprague-Dawley rat at 10 mg/kg; conditions: in vivo; summary of the method: as §1
# [3] = Plasma clearance in Sprague-Dawley rat at 1 mg/kg, iv
# Summary of the method: (§2)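 Male SD rats received 1 mg/kg intravenously. The vehicle was 10% 2-hydroxypropyl-beta-cyclodextrin or ethanol/PEG400/N,N-dimethylacetamide/water 1:4:1:4 (by volume), depending on compound. Plasma clearance (L/h/kg) and steady-state volume of distribution (L/kg) were derived.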
# [4] = Volume of distribution at steady state in Sprague-Dawley rat at 1 mg/kg, iv; conditions: in vivo, read-out: Vdss; summary of the method: as §2
AUC [1],bioavailability [2],clearance [3],Vd [4],SMILES
126 µM·h,54%,1.33 mL/min/kg,0.41 L/kg,Cl.Cn1cc(-c2cc(C(=O)N[C@@H]3CCc4ccc(Oc5ccnc6c5CCC(=O)N6)cc4C3)cc(C(F)(F)F)c2)cn1
98.6 µM·h,100%,3.83 mL/min/kg,0.75 L/kg,CN(C)Cc1cc(C(=O)N[C@@H]2CCc3ccc(Oc4ccnc5c4CCC(=O)N5)cc3C2)cc(C(F)(F)F)c1.Cl.Cl
